Laboratory results taken from PMC1557817 (Nucleic Acids Research, 2006).
Like-named read-outs stand apart in the source and are kept apart here. Each block holds one compound with its values, some of them ahead of it.

Experiments:
[1] = molecular target: human eRF3 (Homo sapiens, UniProt P15170); experiment: ITC binding of ligands to eRF3
Method in brief: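 Run at 25°C in phosphate buffer pH 7.5 (25 mM K2HPO4, 0.1 M KCl, 10% glycerol, 1 mM DTT), MgCl2 0–10 mM. Cell: 6–15 μM His-tagged human eRF3 (aa 139–637), alone or with full-length eRF1, both E. coli-expressed. Syringe: ligand at 50–300 μM, 10 μl injections. Dilution heat subtracted; one-set-of-sites fit gave Ka and ΔH; ΔG and ΔS calculated; 2–4 repeats.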

[2] = molecular target: prokaryotic RF3; conditions: 5 mM Mg^2+ ref 28; cited from earlier work
[3] = system: S.pombe eRF3; conditions: 2.0–2.5 mM Mg^2+ ref 24; cited from earlier work
[4] = molecular target: eRF3•GDP (Homo sapiens, UniProt P15170); experiment: ITC binding of ligands to the eRF3•GDP complex; conditions: absence of eRF1
[5] = molecular target: eRF1•eRF3 (Homo sapiens, UniProt P15170); experiment: ITC binding of guanine nucleotides to the eRF1•eRF3 complex
[6] = molecular target: eRF1•eRF3•GDP (Homo sapiens, UniProt P15170); experiment: Displacement ITC: eRF1•eRF3 saturated with GDP titrated with GTP; conditions: Tris buffer, 2 mM Mg^2+, competitive ligand binding model
Method in brief: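 Proteins: human eRF1 and truncated human eRF3 (aa 139–637), both with a C-terminal His6 tag, expressed in E. coli, purified by Ni-NTA then anion exchange, and dialysed into assay buffer. Method: eRF1•eRF3 in the cell was saturated with one HPLC-purified nucleotide, then titrated with 10 μl aliquots of the other. K2 = Kapp(1 + K1[L1]). Run at 25°C, pH 7.5; dilution heats subtracted; 2–4 runs.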

[7] = molecular target: truncated human eRF3 (amino acids 139-637), C-terminal hexahistidine (human) (UniProt P15170); experiment: ITC
[8] = molecular target: truncated human eRF3 (amino acids 139-637), C-terminal hexahistidine (human) (UniProt P15170); experiment: ITC; remark: listed apart in the source

- fold increase of Kd at 2 mM Mg^2+ versus absence of Mg^2+ ([1]; both phosphate and Tris buffers): 1.7 fold
Compound: Nc1nc2c(ncn2[C@@H]2O[C@H](COP(=O)(O)OP(=O)(O)O)[C@@H](O)[C@H]2O)c(=O)[nH]1 [GDP]
- Kd [2]: 5.5 nM
- affinity of GDP for yeast eRF3 (in words) [3]: lost

- GTP binding to eRF3•GDP (in words) [4]: no binding was detected
- constant of GTP binding relative to that of GDP binding ([5]; 2.0 mM Mg^2+): four times higher
- fold increase of GTP affinity by Mg^2+ ([5]; physiological Mg^2+ versus absence of Mg^2+): 6 fold
- GTP binding constant [6]: 1.8e+06 M⁻¹
Compound: Nc1nc2c(ncn2[C@@H]2O[C@H](COP(=O)(O)OP(=O)(O)OP(=O)(O)O)[C@@H](O)[C@H]2O)c(=O)[nH]1 [GTP]
- GTP binding to eRF3 (in words) ([1]; phosphate or Tris, absence and presence of 2 mM Mg^2+): failed to reveal any measurable GTP binding
- GTP binding, direct titration (in words) ([5]; Tris buffer): signal is too low to be measured directly

- dHobs (observed, not corrected for protonation) [7]: -56.5 kJ/mol
- dHobs (observed, not corrected for protonation) [8]: -80.3 kJ/mol
- stoichiometry N [8]: 0.47
Compound: human eRF1 (wild-type), C-terminal hexahistidine (from UniProt P62495 1-437) (natural protein)
